# In ChEMBL document CHEMBL4406921, “Discovery of Axelopran (TD-1211): A Peripherally Restricted μ-Opioid Receptor Antagonist” (ACS Med Chem Lett, 2019):
# Active and inactive are the calls of the source. The rule behind the calls is not given here.
# Tests used:
# [1] = target: T1, Mu-type opioid receptor (Homo sapiens, UniProt P35372); test: Displacement of [3H]-DPN from recombinant human mu opioid receptor expressed in CHO-K1 cell membranes by radioligand binding assay
# In short: (§1)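 Membranes from CHO-K1 cells stably transfected with human recombinant μ or δ receptor, or guinea pig κ receptor; competition with [3H]-DPN radioligand; affinity reported as pKi.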
# [2] = target: T2, Delta-type opioid receptor (Homo sapiens, UniProt P41143); test: Displacement of [3H]-DPN from recombinant human delta opioid receptor expressed in CHO-K1 cell membranes by radioligand binding assay; in short: as §1
# T2 sequence (P41143 whole entry): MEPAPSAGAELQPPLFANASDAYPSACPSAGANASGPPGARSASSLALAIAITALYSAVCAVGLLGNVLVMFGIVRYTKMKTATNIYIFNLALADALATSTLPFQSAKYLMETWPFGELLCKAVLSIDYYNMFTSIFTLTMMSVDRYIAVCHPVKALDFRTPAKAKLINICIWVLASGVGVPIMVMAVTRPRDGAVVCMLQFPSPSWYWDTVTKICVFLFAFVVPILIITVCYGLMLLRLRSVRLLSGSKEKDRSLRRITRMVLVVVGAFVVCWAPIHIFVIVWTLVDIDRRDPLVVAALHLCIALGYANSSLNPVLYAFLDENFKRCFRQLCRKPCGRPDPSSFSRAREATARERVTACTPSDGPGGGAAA
# [3] = target: T3, Kappa-type opioid receptor (Cavia porcellus, UniProt P41144); test: Displacement of [3H]-DPN from guinea pig kappa opioid receptor expressed in CHO-K1 cell membranes by radioligand binding assay; in short: as §1
# T3 sequence (P41144 whole entry): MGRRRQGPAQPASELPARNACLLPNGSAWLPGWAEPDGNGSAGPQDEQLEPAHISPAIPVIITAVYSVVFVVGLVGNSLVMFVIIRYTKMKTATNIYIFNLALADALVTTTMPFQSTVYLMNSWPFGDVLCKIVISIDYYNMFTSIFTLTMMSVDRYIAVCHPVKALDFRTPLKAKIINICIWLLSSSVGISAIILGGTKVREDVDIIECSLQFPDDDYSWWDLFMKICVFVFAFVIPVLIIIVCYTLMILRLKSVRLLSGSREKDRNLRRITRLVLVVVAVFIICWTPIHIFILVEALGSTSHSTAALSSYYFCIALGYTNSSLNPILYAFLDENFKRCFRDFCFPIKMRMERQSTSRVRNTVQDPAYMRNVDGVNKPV
# [4] = target: T1, Mu-type opioid receptor; test: Antagonist activity at human recombinant mu opioid receptor expressed in CHO-K1 cell membranes assessed as intrinsic activity at 10 pM to 20 uM incubated for 30 mins in presence of Eu-GTP by DELFIA GTP binding assay relative to DAMGO
# [5] = Half life in rat liver microsomes at 3 uM; type: ADME, Microsome
# [6] = Half life in dog liver microsomes at 3 uM; type: ADME, Canis lupus familiaris, Microsome
# [7] = Half life in human liver microsomes at 3 uM; type: ADME, Microsome
# [8] = Permeability coefficient, Kp in human Caco2 cells; type: ADME, cell-based; settings: Caco-2, read-out: Kp
# [9] = Cmax in Sprague-Dawley rat at 10 mg/kg, po administered via gavage; type: ADME, organism-based; set-up: dose 10 mg/kg, route oral; settings: in vivo
# [10] = AUC(0 to t) in Sprague-Dawley rat at 10 mg/kg, po administered via gavage; type: ADME, organism-based; settings: in vivo
# [11] = Oral bioavailability in Sprague-Dawley rat at 10 mg/kg administered via gavage; type: ADME, organism-based; settings: in vivo
# [12] = tested on: Mus musculus; test: Inhibition of morphine-induced delays in intestinal transit in po dosed ICR mouse administered via gavage pretreated with compound and 30 mins later injected with morphine followed 5 mins later by ingestion of test meal and measured after 60 mins; type: functional; settings: for ED50: read-out: ID50 (the source's name)
# In short: (§2)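 Mice dosed orally; reversal of morphine-induced delay in intestinal transit, delay in gastric emptying, or hot plate antinociception measured; dose-dependent responses fitted to give ID50 in mg/kg.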
# [13] = tested on: Mus musculus; test: Inhibition of morphine-induced delays in gastric emptying in po dosed ICR mouse administered via gavage pretreated with compound and 30 mins later injected with morphine followed 5 mins later by ingestion of test meal and measured after 60 mins; type: functional; settings: for ED50: read-out: ID50 (the source's name); in short: as §2
# [14] = tested on: Mus musculus; test: Inhibition of morphine-induced antinociceptive activity in po dosed ICR mouse administered via gavage pretreated with compound and 30 mins later injected with morphine and measured after 30 mins by hot plate test; type: functional; settings: for ED50: read-out: ID50 (the source's name); in short: as §2
# [15] = species on record: Mus musculus; test: Peripheral selectivity index, ratio of ID50 for inhibition of morphine-induced antinociceptive activity in ICR mouse to ID50 for inhibition of morphine-induced delays in intestinal transit in ICR mouse; type: functional
# In short: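 Mice were dosed orally with antagonist at several doses and challenged with morphine. ID50 values were taken from dose-dependent reversal of morphine-induced hot plate antinociception (CNS) and of morphine-induced delay in intestinal transit (peripheral). The index is the hot plate ID50 divided by the intestinal transit ID50.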
# [16] = species on record: Mus musculus; test: Peripheral selectivity index, ratio of ID50 for inhibition of morphine-induced delays in gastric emptying in ICR mouse to ID50 for inhibition of morphine-induced delays in intestinal transit in ICR mouse; type: functional
# [17] = Oral bioavailability in human; type: ADME, organism-based; settings: in vivo
# [18] = Cmax in Sprague-Dawley rat at 100 mg/kg, po administered via gavage; type: ADME, organism-based; set-up: dose 100 mg/kg, route oral; settings: in vivo
# [19] = AUC(0 to t) in Sprague-Dawley rat at 100 mg/kg, po administered via gavage; type: ADME, organism-based; settings: in vivo
# [20] = Half life in Sprague-Dawley rat at 100 mg/kg, po administered via gavage; type: ADME, organism-based; settings: in vivo
# In short: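 Male Sprague–Dawley rats received 100 mg/kg by oral gavage, with n = 3. Plasma half-life was taken from the pharmacokinetic profile alongside Cmax, AUC(0–t) and oral bioavailability.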
# [21] = Oral bioavailability in Sprague-Dawley rat at 100 mg/kg administered via gavage; type: ADME, organism-based; settings: in vivo
# [22] = tested on: Canis familiaris; test: Reversal of morphine-induced sedation in Beagle dog at 3 mg/kg, po administered with compound prior to morphine challenge and measured up to 120 mins post-mophine administration; type: functional, organism-based; settings: Canis lupus familiaris
# [23] = Cmax in Sprague-Dawley rat at 5 mg/kg, po administered via gavage; type: ADME, organism-based; set-up: dose 5 mg/kg, route oral; settings: in vivo
# [24] = AUC(0 to t) in Sprague-Dawley rat at 5 mg/kg, po administered via gavage; type: ADME, organism-based; settings: in vivo
# [25] = Half life in Sprague-Dawley rat at 5 mg/kg, po administered via gavage; type: ADME, organism-based; settings: in vivo
# [26] = Oral bioavailability in Sprague-Dawley rat at 5 mg/kg administered via gavage; type: ADME, organism-based; settings: in vivo
# [27] = target: T1, Mu-type opioid receptor; test: Antagonist activity at human recombinant mu opioid receptor expressed in CHO-K1 cell membrane assessed as inhibition of DAMGO-induced GTP binding incubated for 30 mins in presence of Eu-GTP by DELFIA GTP binding assay
# [28] = target: T2, Delta-type opioid receptor; test: Antagonist activity at human recombinant delta opioid receptor expressed in CHO-K1 cell membrane assessed as inhibition of DPDPE-induced [35S]-GTPgammaS binding incubated for 30 mins by time resolved fluorescence assay
# [29] = target: Kappa-type opioid receptor (Cavia porcellus) (UniProt P41144); test: Antagonist activity at guinea pig recombinant kappa opioid receptor expressed in CHO-K1 cell membrane assessed as inhibition of U69593-induced [35S]-GTPgammaS binding incubated for 30 mins by time resolved fluorescence assay
# Sequence of Kappa-type opioid receptor (Cavia porcellus) (P41144 whole entry): as above
# [30] = target: Mu-type opioid receptor (Cavia porcellus, UniProt P97266); test: Antagonist activity at mu opioid receptor in guinea pig ileum assessed as inhibition of electric field stimulated contractions incubated for 15 mins in presence of endomorphin-1; type: tissue-based; settings: read-out: pA2 (converted)
# Sequence of Mu-type opioid receptor (Cavia porcellus, UniProt P97266) (P97266 whole entry): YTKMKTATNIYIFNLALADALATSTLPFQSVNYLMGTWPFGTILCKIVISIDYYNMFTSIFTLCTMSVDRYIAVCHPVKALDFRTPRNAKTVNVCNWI
# [31] = target: T3, Kappa-type opioid receptor; test: Antagonist activity at kappa opioid receptor in guinea pig ileum assessed as inhibition of electric field stimulated tissue contraction incubated for 15 mins in presence of U69593; type: tissue-based; settings: read-out: pA2 (converted)
# [32] = species on record: Mesocricetus auratus; test: Antagonist activity at delta opiod receptor in golden syrian hamster vas deferens assessed as inhibition of electric field stimulated tissue contraction incubated for 15 mins in presence of […]
# [33] = Oral bioavailability in fasted female Beagle dog; type: ADME, organism-based, Canis lupus familiaris; settings: in vivo
# [34] = Oral bioavailability in fasted male Beagle dog; type: ADME, organism-based, Canis lupus familiaris; settings: in vivo
# [35] = Protein binding in human plasma; type: ADME, cell-free; settings: read-out: PPB
# [36] = Efflux ratio of permeability in human Caco2 cells; type: ADME, cell-based; settings: Caco-2
# [37] = tested on: MDR1; test: Efflux ratio of permeability in dog MDCK-MDR1 cells; type: ADME, cell-based, Canis lupus familiaris
# [38] = Drug uptake in rat cerebrospinal fluid at 20 mg/kg, po; type: ADME, organism-based; settings: in vivo
# In short: (§3)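 Rats given 20 mg/kg orally; CSF, brain and plasma concentrations measured to estimate CNS penetration.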
# [39] = Drug uptake in rat brain at 20 mg/kg, po; type: ADME, organism-based; settings: in vivo; in short: as §3
# [40] = tested on: Rattus norvegicus; test: Reversal of loperamide-induced delay in gastric emptying in po dosed Sprague-Dawley rat administered with compound and loperamide at 35 mins and 5 mins prior to test meal respectively measured after 60 mins; type: functional; settings: read-out: ID50 (the source's name)
# [41] = tested on: Rattus norvegicus; test: Reversal of castor oil-induced diarrhea in po dosed Sprague-Dawley rat po administered with compound and loperamide at 45 mins and 15 mins prior to castor oil administration and measured after 2 hrs; type: functional; settings: read-out: ID50 (the source's name)
# [42] = tested on: Canis familiaris; test: Inhibition of loperamide-induced gastrointestinal contraction in Beagle dog at 3 mg/kg, po incubated with compound followed 15 mins later by treated with loperamide and measured for 30 mins; type: functional, organism-based; settings: Canis lupus familiaris
# [43] = tested on: Mus musculus; test: Inhibition of morphine-dependent CNS-mediated withdrawal response in Swiss Webster mouse at 30 mg/kg, po after 60 mins; type: functional, organism-based
# [44] = tested on: Rattus norvegicus; test: Reversal of morphine-induced antinociception in Sprague-Dawley rat at >60 mg/kg, po pretreated for 30 mins followed by morphine injection and measured after 60 mins by hot plate test; type: functional, organism-based
# [45] = tested on: Canis familiaris; test: Reversal of morphine-induced antinociception in Beagle dog at 3 mg/kg, po treated with compound prior to morphine challenge measured after 15 to 45 mins by hot plate test; type: functional, organism-based; settings: Canis lupus familiaris
# T1 sequence (P35372 whole entry): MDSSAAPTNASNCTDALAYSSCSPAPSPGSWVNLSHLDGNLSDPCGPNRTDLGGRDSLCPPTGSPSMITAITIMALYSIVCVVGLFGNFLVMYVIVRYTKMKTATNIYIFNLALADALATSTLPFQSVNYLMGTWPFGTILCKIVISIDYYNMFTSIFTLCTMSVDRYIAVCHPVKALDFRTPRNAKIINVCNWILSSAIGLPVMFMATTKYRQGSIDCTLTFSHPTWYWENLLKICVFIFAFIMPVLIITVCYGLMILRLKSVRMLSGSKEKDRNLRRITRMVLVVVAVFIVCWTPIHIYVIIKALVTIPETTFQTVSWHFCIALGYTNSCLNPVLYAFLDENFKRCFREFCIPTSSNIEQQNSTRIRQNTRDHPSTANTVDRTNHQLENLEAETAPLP
smiles,measurement,setting,value
C[C@H]1CN(C[C@H](Cc2ccccc2)C(=O)NCC(=O)O)CC[C@H]1c1cccc(O)c1,Ki,[1],0.316 nM
same,Ki,[2],5.01 nM
same,Ki,[3],5.01 nM
same,Intrinsic activity,[4],-7%
same,half-life at 3 µM,[5],> 1.5 h
same,half-life at 3 µM,[6],> 1.5 h
same,half-life at 3 µM,[7],> 1.5 h
same,Papp,[8],3 ×10⁻⁶ cm/s
same,Cmax,[9],10 ng/mL
same,AUC(0-t),[10],2 ng·h/mL
same,bioavailability,[11],0.1%
same,ED50,[12],2.5 mg/kg
same,ED50,[13],0.6 mg/kg
same,ED50,[14],> 20 mg/kg
same,Selectivity Index,[15],>8
same,Selectivity Index,[16],>33
same,bioavailability,[17],6%
C[N+]1(CC2CC2)CC[C@]23c4c5ccc(O)c4O[C@H]2C(=O)CC[C@@]3(O)[C@H]1C5.[Br-] (some centres undefined) [METHYLNALTREXONE BROMIDE],Intrinsic activity,[4],19%
same,half-life at 3 µM,[5],> 1.5 h
same,half-life at 3 µM,[6],> 1.5 h
same,half-life at 3 µM,[7],> 1.5 h
same,Papp,[8],2 ×10⁻⁶ cm/s
same,Cmax,[18],570 ng/mL
same,AUC(0-t),[19],490 ng·h/mL
same,half-life,[20],2.8 h
same,bioavailability,[21],2.6%
same,ED50,[12],67 mg/kg
same,ED50,[13],25 mg/kg
same,bioavailability,[17],< 1%
NC(=O)c1cccc([C@H]2C[C@H]3CC[C@@H](C2)N3CCN(CC2CCCCC2)C(=O)[C@@H](O)CO)c1.O=S(=O)(O)O [AXELOPRAN SULFATE],inhibition,[22],Active
same,Ki,[1],0.158 nM
same,Ki,[2],1.58 nM
same,Ki,[3],0.126 nM
same,Intrinsic activity,[4],-3%
same,half-life at 3 µM,[5],1.45 h
same,half-life at 3 µM,[6],0.45 h
same,half-life at 3 µM,[7],1.5 h
same,Papp,[8],5 ×10⁻⁶ cm/s
same,Cmax,[23],210 ng/mL
same,AUC(0-t),[24],470 ng·h/mL
same,half-life,[25],1.3 h
same,bioavailability,[26],27%
same,inhibition,[12],Dose-dependent effect
same,ED50,[12],0.35 mg/kg
same,inhibition,[13],Dose-dependent effect
same,ED50,[13],0.087 mg/kg
same,inhibition,[14],Dose-dependent effect
same,ED50,[14],14 mg/kg
same,Selectivity Index,[15],40
same,Selectivity Index,[16],161
same,pKb,[27],9.6
same,pKb,[28],8.8
same,pKb,[29],9.5
same,Kb,[30],0.0794 nM
same,Kb,[31],1.58 nM
same,pKb,[32],8.4
same,bioavailability,[33],29%
same,bioavailability,[34],45%
same,fraction unbound,[35],0.7 to 0.77
same,efflux ratio,[36],10
same,efflux ratio,[37],24
same,Drug uptake,[38],< 2%
same,Drug uptake,[39],< 2%
same,ED50,[40],0.24 mg/kg
same,ED50,[41],0.01 mg/kg
same,inhibition,[42],Active
same,inhibition,[43],inactive
same,inhibition,[44],Active
same,inhibition,[45],Active
